ChEMBL document CHEMBL1777725, “New class of potent antitumor acylhydrazone derivatives containing furan” (Eur J Med Chem, 2010)

Legend:
BGC-823 [1] = test: Growth inhibition of human BGC823 cells at 10 uM after 48 hrs by SRB assay; assay type: functional; conditions: BGC-823, 48 h, read-out: GI
In short: (§1)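 Exponentially growing cells at 1–2.5 ×10⁴ cells/mL, in humidified 5% CO₂, were seeded into 96-well plates. After 24 h, medium containing compound at various concentrations was added, and cells were incubated 48 h. Controls received RPMI-1640 medium only. Viable cell number was read by MTT at 570 nm for HL-60, and by SRB at 540 nm for Bel-7402, BGC-823 and KB.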

HL-60 = test: Growth inhibition of human HL60 cells at 10 uM after 48 hrs by MTT assay; assay type: functional; conditions: HL-60, 48 h, read-out: GI; in short: as §1
Bel-7402 [2] = test: Growth inhibition of human Bel7402 cells at 10 uM after 48 hrs by SRB assay; assay type: functional; conditions: Bel-7402, 48 h, read-out: GI; in short: as §1
KB [3] = test: Growth inhibition of human KB cells at 10 uM after 48 hrs by SRB assay; assay type: functional; conditions: read-out: GI; in short: as §1
Bel-7402 [4] = test: Antitumor activity against human Bel7402 cells after 48 hrs by SRB assay; assay type: functional, cell-based; conditions: Bel-7402, 48 h; in short: as §1
BGC-823 [5] = test: Antitumor activity against human BGC823 cells after 48 hrs by SRB assay; assay type: functional, cell-based; conditions: BGC-823, 48 h; in short: as §1
KB [6] = test: Antitumor activity against human KB cells after 48 hrs by SRB assay; assay type: functional, cell-based; in short: as §1

Compound `COc1ccccc1C(=O)N/N=C/c1ccc(-c2ccc(F)cc2F)o1` has an inhibition of growth at 10 µM (BGC-823 [1]) of 35.9%, an inhibition of growth at 10 µM (HL-60) of 7.77% and an inhibition of growth at 10 µM (Bel-7402 [2]) of 1.69%. For the same compound, the inhibition of growth at 10 µM (KB [3]) was 10.1%.
In the case of `O=C(N/N=C/c1ccc(-c2ccccc2F)o1)c1ccc(Cl)cc1`, the inhibition of growth at 10 µM (BGC-823 [1]) is reported as 31.5%, the inhibition of growth at 10 µM (HL-60) is reported as 6.13% and the inhibition of growth at 10 µM (Bel-7402 [2]) is reported as 2.96%. It also gave an inhibition of growth at 10 µM (KB [3]) of 4.62%.
`O=C(N/N=C/c1ccc(-c2ccc(F)cc2)o1)c1ccccc1O` showed an inhibition of growth at 10 µM (BGC-823 [1]) of 71.5%, an IC50 (Bel-7402 [4]) of 15.2 µM and an IC50 (BGC-823 [5]) of 9.5 µM. It also gave an inhibition of growth at 10 µM (HL-60) of -2.08%, an inhibition of growth at 10 µM (Bel-7402 [2]) of 81.6% and an inhibition of growth at 10 µM (KB [3]) of 84.6%. It also gave an IC50 (KB [6]) of 39 µM.
`O=C(N/N=C/c1ccc(-c2ccc(Cl)cc2)o1)c1ccccc1` showed an inhibition of growth at 10 µM (BGC-823 [1]) of 19.4%, an inhibition of growth at 10 µM (HL-60) of 15.1% and an inhibition of growth at 10 µM (Bel-7402 [2]) of -7.17%. The inhibition of growth at 10 µM (KB [3]) was 3.2%.
With `O=C(N/N=C/c1ccc(-c2ccc(F)cc2F)o1)c1ccccc1O` the inhibition of growth at 10 µM (BGC-823 [1]) was 68.4%, the IC50 (Bel-7402 [4]) was 19.3 µM and the IC50 (BGC-823 [5]) was 46.6 µM. For the same compound, the inhibition of growth at 10 µM (HL-60) was -9.5%, the inhibition of growth at 10 µM (Bel-7402 [2]) was 63.4% and the inhibition of growth at 10 µM (KB [3]) was 61.8%. The IC50 (KB [6]) was 55.3 µM.
Compound `Cc1cccc(C(=O)N/N=C/c2ccc(-c3ccccc3[N+](=O)[O-])o2)c1` has an inhibition of growth at 10 µM (BGC-823 [1]) of 36.1%, an inhibition of growth at 10 µM (HL-60) of 6.25% and an inhibition of growth at 10 µM (Bel-7402 [2]) of 5.67%. The inhibition of growth at 10 µM (KB [3]) was 5.9%.
In the case of `O=C(N/N=C/c1ccc(-c2cccc(F)c2)o1)c1ccc(Br)cc1`, the inhibition of growth at 10 µM (BGC-823 [1]) is reported as 46.7%, the inhibition of growth at 10 µM (HL-60) is reported as 25.9% and the inhibition of growth at 10 µM (Bel-7402 [2]) is reported as 28.2%. For the same compound, the inhibition of growth at 10 µM (KB [3]) was 26%.
For `COc1ccccc1/C=N/NC(=O)c1ccc(-c2ccc(F)cc2F)o1`, the inhibition of growth at 10 µM (BGC-823 [1]) was 66.8%, the IC50 (Bel-7402 [4]) was 24.6 µM and the IC50 (BGC-823 [5]) was 81.6 µM. The inhibition of growth at 10 µM (HL-60) was 27.4%, the inhibition of growth at 10 µM (Bel-7402 [2]) was 53.1% and the inhibition of growth at 10 µM (KB [3]) was 59.5%. It also gave an IC50 (KB [6]) greater than 40 µM.
With `O=C(N/N=C/c1ccc(Cl)cc1)c1ccc(-c2ccccc2F)o1` the inhibition of growth at 10 µM (BGC-823 [1]) was 32.6%, the inhibition of growth at 10 µM (HL-60) was 6.49% and the inhibition of growth at 10 µM (Bel-7402 [2]) was 16.9%. The inhibition of growth at 10 µM (KB [3]) was 11.3%.
`O=C(N/N=C/c1ccccc1O)c1ccc(-c2ccc(F)cc2)o1` showed an inhibition of growth at 10 µM (BGC-823 [1]) of 74%, an IC50 (Bel-7402 [4]) of 50.3 µM and an IC50 (BGC-823 [5]) of 180 µM. The inhibition of growth at 10 µM (HL-60) was 13.1%, the inhibition of growth at 10 µM (Bel-7402 [2]) was 40% and the inhibition of growth at 10 µM (KB [3]) was 53.9%. For the same compound, the IC50 (KB [6]) was greater than 40 µM.
With `O=C(N/N=C/c1ccccc1)c1ccc(-c2ccc(Cl)cc2)o1` the inhibition of growth at 10 µM (BGC-823 [1]) was 33.7%, the inhibition of growth at 10 µM (HL-60) was 25.8% and the inhibition of growth at 10 µM (Bel-7402 [2]) was 2.28%. For the same compound, the inhibition of growth at 10 µM (KB [3]) was 17%.
`O=C(N/N=C/c1ccccc1O)c1ccc(-c2ccc(F)cc2F)o1` showed an inhibition of growth at 10 µM (BGC-823 [1]) of 79.1%, an IC50 (Bel-7402 [4]) of 8.3 µM and an IC50 (BGC-823 [5]) of 9.6 µM. For the same compound, the inhibition of growth at 10 µM (HL-60) was 43.1%, the inhibition of growth at 10 µM (Bel-7402 [2]) was 91.8% and the inhibition of growth at 10 µM (KB [3]) was 75.2%. For the same compound, the IC50 (KB [6]) was greater than 40 µM.
Work on `Cc1cccc(/C=N/NC(=O)c2ccc(-c3ccccc3[N+](=O)[O-])o2)c1` yielded an inhibition of growth at 10 µM (BGC-823 [1]) of 31.4%, an inhibition of growth at 10 µM (HL-60) of 9.54% and an inhibition of growth at 10 µM (Bel-7402 [2]) of 6.66%. It also gave an inhibition of growth at 10 µM (KB [3]) of 10.3%.
`O=C(N/N=C/c1ccccc1Cl)c1ccc(-c2ccc(F)cc2)o1` was tested, and the inhibition of growth at 10 µM (BGC-823 [1]) was 32%, the inhibition of growth at 10 µM (HL-60) was -3.22% and the inhibition of growth at 10 µM (Bel-7402 [2]) was 4.81%. It also gave an inhibition of growth at 10 µM (KB [3]) of 19.3%.
For `O=C(N/N=C/c1ccc(O)cc1)c1ccc(-c2ccc(F)cc2)o1`, the inhibition of growth at 10 µM (BGC-823 [1]) was 46.3%, the inhibition of growth at 10 µM (HL-60) was 1.07% and the inhibition of growth at 10 µM (Bel-7402 [2]) was 10.6%. The inhibition of growth at 10 µM (KB [3]) was 11%.
`O=C(N/N=C/c1cccc(Br)c1)c1ccc(-c2ccccc2F)o1` gave an inhibition of growth at 10 µM (BGC-823 [1]) of 43.6%, an inhibition of growth at 10 µM (HL-60) of 27.6% and an inhibition of growth at 10 µM (Bel-7402 [2]) of 12.5%. The inhibition of growth at 10 µM (KB [3]) was 26.5%.
For `COc1cccc2c1C(=O)c1c(O)c3c(c(O)c1C2=O)C[C@@](O)(C(=O)CO)C[C@@H]3O[C@H]1C[C@H](N)[C@H](O)[C@H](C)O1` [DOXORUBICIN], the IC50 (Bel-7402 [4]) was 5 µM, the IC50 (BGC-823 [5]) was 4.8 µM and the IC50 (KB [6]) was 5.8 µM.
